According to ChEMBL document CHEMBL3271971, “Antineoplastic and biochemical properties of arylsulfonylhydrazones of 2-formylpyridine N-oxide” (J Med Chem, 1976):

Tests used:
Mus musculus [1] = experiment: Effect on RNA synthesis in tumor of CD-1 mouse allografted with mouse S180A cells assessed as [3H]-uridine incorporation at 80 mg/kg, ip pretreated for 6 hrs followed by radiotracer-addition measured after 1 hr relative to control; format: functional; settings: route intraperitoneal
In short: (§1)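 Mice bearing 6-day Sarcoma 180 ascites implants received a single ip dose of 80 mg/kg. At the stated pretreatment time they were given ip tracer: 200 μg thymidine-3H, 200 μg uridine-3H or 125 μg DL-leucine-14C. After 1 h of incorporation, specific radioactivity of DNA, RNA or protein was read as % of control incorporation.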

Mus musculus [2] = experiment: Effect on protein synthesis in tumor of CD-1 mouse allografted with mouse S180A cells assessed as [14C]-leucine incorporation at 20 mg/kg, ip pretreated for 1 hr followed by radiotracer-addition measured after 1 hr relative to control; format: functional; settings: route intraperitoneal
In short: (§2)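 Sarcoma 180 ascites cells implanted 6 days earlier. Mice received a single ip dose of 10–80 mg/kg, then 1 h later an ip tracer: 200 μg thymidine-3H, 200 μg uridine-3H or 125 μg DL-leucine-14C. Tracer was incorporated for 1 h. Specific activity of tumor-cell DNA, RNA or protein is expressed as % of untreated controls. Values are means of 4-16 mice, each analyzed separately.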

Ehrlich [3] = experiment: Antineoplastic activity against mouse EAC cells allografted in CD-1 mouse assessed as mouse survival at 60 mg/kg administered qd for 6 days measured for 50 days relative to control; format: functional
In short: (§3)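 Ascitic tumours were transplanted from an appropriate donor mouse carrying a 7-day tumour growth. Drug was given at 10–60 mg/kg/day for six consecutive days. Sensitivity was judged by prolongation of survival time relative to untreated tumour-bearing controls. Mice were weighed throughout, and percentage weight change from onset to end of therapy indicated toxicity.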

Mus musculus [4] = experiment: Effect on protein synthesis in tumor of CD-1 mouse allografted with mouse S180A cells assessed as [14C]-leucine incorporation at 80 mg/kg, ip pretreated for 1 hr followed by radiotracer-addition measured after 1 hr relative to control; format: functional; settings: route intraperitoneal; in short: as §2
Ehrlich [5] = experiment: Antineoplastic activity against mouse EAC cells allografted in CD-1 mouse assessed as mouse survival at 40 mg/kg administered qd for 6 days measured for 50 days relative to control; format: functional; in short: as §3
Mus musculus [6] = experiment: Toxicity in BDF1 mouse allografted with mouse L1210 cells assessed as change in body weight at 60 mg/kg administered qd for 6 days (reference value: 13.6%); format: organism-based; design: dose 60 mg/kg; settings: in vivo, 144 h
In short: (§4)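 Ascitic tumors were transplanted from a donor mouse bearing a 7-day tumor. Daily doses were given for six consecutive days. Percentage body-weight change from onset to termination of therapy served as the index of drug toxicity.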

[7] = Antineoplastic activity against mouse S180A cells allografted in CD-1 mouse assessed as average survival at 40 mg/kg administered qd for 6 days (reference value: 12.9 +/- 1.2 days); format: functional; in short: as §3
L1210 [8] = experiment: Antineoplastic activity against mouse L1210 cells allografted in BDF1 mouse assessed as average survival at 20 mg/kg administered qd for 6 days (reference value: 8.2 +/- 0.4 days); format: functional; in short: as §3
[9] = Antineoplastic activity against mouse S180A cells allografted in CD-1 mouse assessed as mouse survival at 20 mg/kg administered qd for 6 days measured for 50 days relative to control; format: functional; in short: as §3
L1210 [10] = experiment: Antineoplastic activity against mouse L1210 cells allografted in BDF1 mouse assessed as average survival at 60 mg/kg administered qd for 6 days (reference value: 8.2 +/- 0.4 days); format: functional; in short: as §3
Mus musculus [11] = experiment: Toxicity in CD-1 mouse allografted with 1-formylisoquinoline thiosemicarbazone-resistant mouse S180A cells assessed as change in body weight at 60 mg/kg administered qd for 6 days (reference value: 29.6%); format: organism-based; design: dose 60 mg/kg; settings: in vivo, 144 h; in short: as §4
Mus musculus [12] = experiment: Toxicity in CD-1 mouse allografted with 1-formylisoquinoline thiosemicarbazone-resistant mouse S180A cells assessed as change in body weight at 40 mg/kg administered qd for 6 days (reference value: 29.6%); format: organism-based; design: dose 40 mg/kg; settings: in vivo, 144 h; in short: as §4
Ehrlich [13] = experiment: Antineoplastic activity against mouse EAC cells allografted in CD-1 mouse assessed as mouse survival at 20 mg/kg administered qd for 6 days measured for 50 days relative to control; format: functional; in short: as §3
Mus musculus [14] = experiment: Toxicity in CD-1 mouse allografted with mouse EAC cells assessed as change in body weight at 60 mg/kg administered qd for 6 days (reference value: 26.8%); format: organism-based, Ehrlich; design: dose 60 mg/kg; settings: in vivo, 144 h; in short: as §4
Mus musculus [15] = experiment: Effect on DNA synthesis in tumor of CD-1 mouse allografted with mouse S180A cells assessed as [3H]-thymidine incorporation at 10 mg/kg, ip pretreated for 1 hr followed by radiotracer-addition measured after 1 hr relative to control; format: functional; settings: route intraperitoneal; in short: as §2
Mus musculus [16] = experiment: Toxicity in CD-1 mouse allografted with mouse S180A cells assessed as change in body weight at 40 mg/kg administered qd for 6 days (reference value: 23.2%); format: organism-based; design: dose 40 mg/kg; settings: in vivo, 144 h
[17] = Antineoplastic activity against 1-formylisoquinoline thiosemicarbazone-resistant mouse S180A cells allografted in CD-1 mouse assessed as average survival at 60 mg/kg administered qd for 6 days (reference value: 14.4 +/- 0.9 days); format: functional; in short: as §3
Mus musculus [18] = experiment: Toxicity in C3H mouse allografted with mouse Hepa129 cells assessed as change in body weight at 60 mg/kg administered qd for 6 days (reference value: 13.5%); format: organism-based; design: dose 60 mg/kg; settings: in vivo, 144 h; in short: as §4
Mus musculus [19] = experiment: Effect on protein synthesis in tumor of CD-1 mouse allografted with mouse S180A cells assessed as [14C]-leucine incorporation at 80 mg/kg, ip pretreated for 3 hrs followed by radiotracer-addition measured after 1 hr relative to control; format: functional; settings: route intraperitoneal; in short: as §1
[20] = Antineoplastic activity against mouse Hepa129 cells allografted in C3H mouse assessed as average survival at 20 mg/kg administered qd for 6 days (reference value: 18 +/- 0.6 days); format: functional; in short: as §3
Mus musculus [21] = experiment: Toxicity in CD-1 mouse allografted with mouse EAC cells assessed as change in body weight at 20 mg/kg administered qd for 6 days (reference value: 26.8%); format: organism-based, Ehrlich; design: dose 20 mg/kg; settings: in vivo, 144 h; in short: as §4
[22] = Antineoplastic activity against mouse S180A cells allografted in CD-1 mouse assessed as average survival at 60 mg/kg administered qd for 6 days (reference value: 12.9 +/- 1.2 days); format: functional; in short: as §3
Mus musculus [23] = experiment: Toxicity in BDF1 mouse allografted with mouse L1210 cells assessed as change in body weight at 20 mg/kg administered qd for 6 days (reference value: 13.6%); format: organism-based; design: dose 20 mg/kg; settings: in vivo, 144 h; in short: as §4
[24] = Antineoplastic activity against mouse Hepa129 cells allografted in C3H mouse assessed as average survival at 60 mg/kg administered qd for 6 days (reference value: 18 +/- 0.6 days); format: functional; in short: as §3
Mus musculus [25] = experiment: Effect on protein synthesis in tumor of CD-1 mouse allografted with mouse S180A cells assessed as [14C]-leucine incorporation at 40 mg/kg, ip pretreated for 1 hr followed by radiotracer-addition measured after 1 hr relative to control; format: functional; settings: route intraperitoneal; in short: as §2
Mus musculus [26] = experiment: Effect on DNA synthesis in tumor of CD-1 mouse allografted with mouse S180A cells assessed as [3H]-thymidine incorporation at 80 mg/kg, ip pretreated for 6 hrs followed by radiotracer-addition measured after 1 hr relative to control; format: functional; settings: route intraperitoneal; in short: as §1
Mus musculus [27] = experiment: Toxicity in C3H mouse allografted with mouse Hepa129 cells assessed as change in body weight at 20 mg/kg administered qd for 6 days (reference value: 13.5%); format: organism-based; design: dose 20 mg/kg; settings: in vivo, 144 h; in short: as §4

Cc1ccc(S(=O)(=O)N/N=C/c2cccc[n+]2[O-])cc1
Activity (Mus musculus [1]): 50% | Activity (Mus musculus [2]): 95% | survival at 60 mg/kg (Ehrlich [3]): 40% | Activity (Mus musculus [4]): 73% | survival at 40 mg/kg (Ehrlich [5]): 50% | Activity (Mus musculus [6]): -5.8% | Survival [7]: 36.3 days | Survival (L1210 [8]): 8.6 days | survival at 20 mg/kg [9]: 10% | Survival (L1210 [10]): 11.8 days | Activity (Mus musculus [11]): 0% | Activity (Mus musculus [12]): 3.4% | survival at 20 mg/kg (Ehrlich [13]): 10% | Activity (Mus musculus [14]): -1.8% | Activity (Mus musculus [15]): 71% | Activity (Mus musculus [16]): -3.1% | Survival [17]: 24.4 days | Activity (Mus musculus [18]): -1.6% | Activity (Mus musculus [19]): 70% | Survival [20]: 22.2 days | Activity (Mus musculus [21]): 2.4% | Survival [22]: 38.4 days | Activity (Mus musculus [23]): 10.6% | Survival [24]: 29.4 days | Activity (Mus musculus [25]): 93% | Activity (Mus musculus [26]): 63% | Activity (Mus musculus [27]): 11%
